Test results as given in ChEMBL document CHEMBL3351625, “Ethyl 2-(benzylidene)-7-methyl-3-oxo-2,3-dihydro-5H-thiazolo[3,2-a]pyrimidine-6-carboxylate analogues as a new scaffold for protein kinase casein kinase 2 inhibitor” (Bioorg Med Chem, 2014).
Activity calls are given as the source filed them. No cut-off for these calls is given here.

Columns and labels:
[1] = target: Dual specificity tyrosine-phosphorylation-regulated kinase 2 (Homo sapiens) (UniProt Q92630); assay: Inhibition of human DYRK2 assessed as residual activity at 10 uM by KinaseProfiler assay
Dual specificity tyrosine-phosphorylation-regulated kinase 2 (Homo sapiens), sequence (Q92630 whole entry, looked up): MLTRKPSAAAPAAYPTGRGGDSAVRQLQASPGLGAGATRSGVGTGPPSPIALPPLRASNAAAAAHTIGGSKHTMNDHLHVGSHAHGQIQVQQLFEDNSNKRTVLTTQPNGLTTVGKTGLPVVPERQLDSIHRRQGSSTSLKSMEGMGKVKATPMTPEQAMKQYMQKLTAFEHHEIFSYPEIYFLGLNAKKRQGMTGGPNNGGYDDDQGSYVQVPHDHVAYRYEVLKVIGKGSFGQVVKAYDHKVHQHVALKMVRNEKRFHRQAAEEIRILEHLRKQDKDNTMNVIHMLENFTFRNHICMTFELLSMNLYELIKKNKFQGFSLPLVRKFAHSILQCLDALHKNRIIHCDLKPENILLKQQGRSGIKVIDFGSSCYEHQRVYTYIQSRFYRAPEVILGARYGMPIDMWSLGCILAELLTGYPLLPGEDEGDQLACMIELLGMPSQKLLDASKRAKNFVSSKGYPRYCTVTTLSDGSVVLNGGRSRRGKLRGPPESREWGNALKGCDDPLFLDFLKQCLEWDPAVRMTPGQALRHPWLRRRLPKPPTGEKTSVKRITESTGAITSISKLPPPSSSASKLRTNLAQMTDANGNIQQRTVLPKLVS

[2] = target: Ribosomal protein S6 kinase alpha-5 (Homo sapiens) (UniProt O75582); assay: Inhibition of human MSK1 assessed as residual activity at 10 uM by KinaseProfiler assay
Ribosomal protein S6 kinase alpha-5 (Homo sapiens), sequence (O75582 whole entry, looked up): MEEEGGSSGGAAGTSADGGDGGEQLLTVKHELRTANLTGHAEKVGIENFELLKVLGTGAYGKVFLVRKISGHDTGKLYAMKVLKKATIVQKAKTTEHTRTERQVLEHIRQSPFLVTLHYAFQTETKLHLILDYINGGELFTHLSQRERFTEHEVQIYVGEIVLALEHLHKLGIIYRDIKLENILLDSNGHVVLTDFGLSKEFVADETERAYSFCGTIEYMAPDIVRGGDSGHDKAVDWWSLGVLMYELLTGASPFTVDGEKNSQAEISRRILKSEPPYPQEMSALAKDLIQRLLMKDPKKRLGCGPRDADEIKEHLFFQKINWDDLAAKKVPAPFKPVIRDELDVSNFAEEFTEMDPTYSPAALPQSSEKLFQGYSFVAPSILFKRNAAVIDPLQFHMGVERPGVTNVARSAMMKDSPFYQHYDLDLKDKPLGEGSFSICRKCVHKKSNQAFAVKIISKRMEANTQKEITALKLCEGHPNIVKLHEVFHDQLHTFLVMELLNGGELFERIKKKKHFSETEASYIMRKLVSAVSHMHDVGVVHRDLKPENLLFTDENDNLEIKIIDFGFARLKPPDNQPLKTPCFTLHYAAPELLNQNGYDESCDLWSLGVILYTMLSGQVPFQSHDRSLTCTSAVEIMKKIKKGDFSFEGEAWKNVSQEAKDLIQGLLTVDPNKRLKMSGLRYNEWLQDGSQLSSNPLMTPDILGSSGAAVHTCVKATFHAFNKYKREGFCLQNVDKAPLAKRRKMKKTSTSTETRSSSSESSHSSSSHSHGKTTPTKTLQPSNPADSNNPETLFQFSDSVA
Procedure, shortened: (§1)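 Radioactive phosphorylation assays were run by an outsourced profiling service. Each of 31 human kinases was tested with inhibitor at 10 µM. Residual activity is expressed as a percentage of the mean activity in positive-control wells, which contained all reaction components except inhibitor plus DMSO as solvent control.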

MKN-1 = assay: Cytotoxicity against human MKN1 cells assessed as cell viability at 10 uM after 24 hrs by MTT assay; type: functional, cell-based
Procedure, shortened: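 Lines from Korea Cell Line Bank, kept in RPMI1640 with serum and penicillin/streptomycin at 37 °C, 5% CO2. Seeded at 1 × 10⁴ cells/well and grown 24 h, then exposed to the inhibitor for 24 h. MTT added at 4 mg/mL final for 2 h, formazan taken up in DMSO, absorbance read at 570 nm. Run in quadruplicate.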

[3] = target: Mitogen-activated protein kinase 1 (Homo sapiens) (UniProt P28482); assay: Inhibition of human MAPK2 assessed as residual activity at 10 uM by KinaseProfiler assay
Mitogen-activated protein kinase 1 (Homo sapiens), sequence (P28482 whole entry): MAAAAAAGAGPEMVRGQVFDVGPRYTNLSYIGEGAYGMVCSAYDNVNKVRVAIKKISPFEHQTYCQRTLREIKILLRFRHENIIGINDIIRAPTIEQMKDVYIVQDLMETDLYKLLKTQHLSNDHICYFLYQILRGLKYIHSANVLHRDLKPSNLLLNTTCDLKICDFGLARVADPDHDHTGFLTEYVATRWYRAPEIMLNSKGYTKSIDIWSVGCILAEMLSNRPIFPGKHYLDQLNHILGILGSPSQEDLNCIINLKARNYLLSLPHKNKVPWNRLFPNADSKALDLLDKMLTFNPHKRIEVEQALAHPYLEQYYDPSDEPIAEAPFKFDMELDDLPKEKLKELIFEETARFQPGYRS
Procedure, shortened: as §1

SK-HEP1 = assay: Cytotoxicity against human SKHEP1 cells assessed as cell viability at 10 uM after 24 hrs by MTT assay; type: functional, cell-based
[4] = target: 5'-AMP-activated protein kinase catalytic subunit alpha-2 (Homo sapiens) (UniProt P54646); assay: Inhibition of human AMPKalpha2 assessed as residual activity at 10 uM by KinaseProfiler assay
5'-AMP-activated protein kinase catalytic subunit alpha-2 (Homo sapiens), sequence (P54646 whole entry, looked up): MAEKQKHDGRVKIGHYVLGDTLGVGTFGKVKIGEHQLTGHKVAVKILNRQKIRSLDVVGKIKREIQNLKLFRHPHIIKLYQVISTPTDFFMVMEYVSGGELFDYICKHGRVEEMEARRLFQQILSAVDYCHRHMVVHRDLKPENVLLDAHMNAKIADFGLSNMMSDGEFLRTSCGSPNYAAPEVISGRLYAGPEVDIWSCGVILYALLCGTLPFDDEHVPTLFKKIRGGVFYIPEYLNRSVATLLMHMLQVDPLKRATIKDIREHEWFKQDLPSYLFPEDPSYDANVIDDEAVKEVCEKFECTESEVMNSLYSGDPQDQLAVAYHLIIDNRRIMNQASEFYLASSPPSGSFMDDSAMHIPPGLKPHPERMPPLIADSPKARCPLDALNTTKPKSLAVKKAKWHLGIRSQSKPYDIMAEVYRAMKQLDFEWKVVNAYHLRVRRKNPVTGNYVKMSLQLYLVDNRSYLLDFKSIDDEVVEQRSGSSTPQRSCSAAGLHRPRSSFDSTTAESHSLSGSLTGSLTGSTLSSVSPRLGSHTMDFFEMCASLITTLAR
Procedure, shortened: as §1

[5] = target: Protein kinase C alpha type (Homo sapiens) (UniProt P17252); assay: Inhibition of human PKCalpha assessed as residual activity at 10 uM by KinaseProfiler assay
Procedure, shortened: as §1

Homo sapiens = species on record: Homo sapiens; assay: Inhibition of human PKA assessed as residual activity at 10 uM by KinaseProfiler assay
Procedure, shortened: as §1

[6] = target: Tyrosine-protein kinase CSK (Homo sapiens) (UniProt P41240); assay: Inhibition of human CSK assessed as residual activity at 10 uM by KinaseProfiler assay
Tyrosine-protein kinase CSK (Homo sapiens), sequence (P41240 2-450 limits assumed): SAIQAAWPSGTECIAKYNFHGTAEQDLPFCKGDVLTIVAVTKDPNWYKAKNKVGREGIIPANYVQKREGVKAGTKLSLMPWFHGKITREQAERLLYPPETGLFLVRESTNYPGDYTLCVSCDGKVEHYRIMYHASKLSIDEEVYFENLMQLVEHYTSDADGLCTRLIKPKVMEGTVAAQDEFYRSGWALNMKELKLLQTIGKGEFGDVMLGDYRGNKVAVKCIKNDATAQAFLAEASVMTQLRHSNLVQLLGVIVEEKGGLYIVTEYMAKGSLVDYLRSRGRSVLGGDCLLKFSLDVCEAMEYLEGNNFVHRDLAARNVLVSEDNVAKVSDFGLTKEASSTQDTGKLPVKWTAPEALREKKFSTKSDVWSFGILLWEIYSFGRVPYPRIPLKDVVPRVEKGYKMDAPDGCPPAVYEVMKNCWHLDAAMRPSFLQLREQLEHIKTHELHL
Procedure, shortened: as §1

[7] = target: 5'-AMP-activated protein kinase catalytic subunit alpha-1 (Homo sapiens) (UniProt Q13131); assay: Inhibition of human AMPKalpha1 assessed as residual activity at 10 uM by KinaseProfiler assay
5'-AMP-activated protein kinase catalytic subunit alpha-1 (Homo sapiens), sequence (Q13131 whole entry, looked up): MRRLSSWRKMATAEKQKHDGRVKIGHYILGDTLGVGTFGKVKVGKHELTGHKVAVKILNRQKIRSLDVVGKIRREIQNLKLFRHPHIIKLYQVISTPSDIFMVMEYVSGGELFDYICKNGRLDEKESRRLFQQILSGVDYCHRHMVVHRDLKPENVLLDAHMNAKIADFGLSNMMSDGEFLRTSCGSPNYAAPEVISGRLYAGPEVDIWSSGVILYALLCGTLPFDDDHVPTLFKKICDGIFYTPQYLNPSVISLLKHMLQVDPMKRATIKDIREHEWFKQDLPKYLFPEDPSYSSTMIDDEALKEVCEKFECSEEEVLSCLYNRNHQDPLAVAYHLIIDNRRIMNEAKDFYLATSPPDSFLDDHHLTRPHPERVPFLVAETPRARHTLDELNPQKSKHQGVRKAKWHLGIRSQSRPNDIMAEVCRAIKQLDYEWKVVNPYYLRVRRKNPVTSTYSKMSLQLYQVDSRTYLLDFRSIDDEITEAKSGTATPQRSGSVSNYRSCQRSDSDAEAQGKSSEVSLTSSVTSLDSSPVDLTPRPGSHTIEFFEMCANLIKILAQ
Procedure, shortened: as §1

[8] = target: T1, Mitogen-activated protein kinase kinase kinase kinase 2 (Homo sapiens) (UniProt Q12851); assay: Inhibition of human GCK assessed as residual activity at 10 uM by KinaseProfiler assay
T1 sequence (whole entry): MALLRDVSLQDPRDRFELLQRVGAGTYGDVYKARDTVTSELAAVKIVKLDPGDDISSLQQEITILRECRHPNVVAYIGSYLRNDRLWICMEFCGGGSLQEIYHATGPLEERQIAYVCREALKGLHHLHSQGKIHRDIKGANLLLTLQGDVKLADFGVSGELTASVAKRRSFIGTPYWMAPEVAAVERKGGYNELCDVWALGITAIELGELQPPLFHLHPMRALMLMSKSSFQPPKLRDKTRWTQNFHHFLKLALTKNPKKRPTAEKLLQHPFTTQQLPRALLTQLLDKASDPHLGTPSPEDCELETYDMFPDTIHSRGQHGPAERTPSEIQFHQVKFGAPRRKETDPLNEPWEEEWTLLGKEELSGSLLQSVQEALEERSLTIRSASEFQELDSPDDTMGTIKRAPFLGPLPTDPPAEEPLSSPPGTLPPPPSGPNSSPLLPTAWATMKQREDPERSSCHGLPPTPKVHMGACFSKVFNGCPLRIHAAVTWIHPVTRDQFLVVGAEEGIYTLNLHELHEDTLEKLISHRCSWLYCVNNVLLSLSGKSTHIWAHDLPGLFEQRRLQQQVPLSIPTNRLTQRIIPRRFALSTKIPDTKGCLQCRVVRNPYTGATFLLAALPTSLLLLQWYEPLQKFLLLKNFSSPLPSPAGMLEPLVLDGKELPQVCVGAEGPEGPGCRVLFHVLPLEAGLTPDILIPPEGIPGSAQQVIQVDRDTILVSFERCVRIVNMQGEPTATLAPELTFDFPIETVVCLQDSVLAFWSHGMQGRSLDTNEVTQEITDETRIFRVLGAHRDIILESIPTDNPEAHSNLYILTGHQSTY
Procedure, shortened: as §1

[9] = target: T2, Serine/threonine-protein kinase Chk1 (Homo sapiens) (UniProt O14757); assay: Inhibition of human CHK1 assessed as residual activity at 10 uM by KinaseProfiler assay
T2 sequence (whole entry): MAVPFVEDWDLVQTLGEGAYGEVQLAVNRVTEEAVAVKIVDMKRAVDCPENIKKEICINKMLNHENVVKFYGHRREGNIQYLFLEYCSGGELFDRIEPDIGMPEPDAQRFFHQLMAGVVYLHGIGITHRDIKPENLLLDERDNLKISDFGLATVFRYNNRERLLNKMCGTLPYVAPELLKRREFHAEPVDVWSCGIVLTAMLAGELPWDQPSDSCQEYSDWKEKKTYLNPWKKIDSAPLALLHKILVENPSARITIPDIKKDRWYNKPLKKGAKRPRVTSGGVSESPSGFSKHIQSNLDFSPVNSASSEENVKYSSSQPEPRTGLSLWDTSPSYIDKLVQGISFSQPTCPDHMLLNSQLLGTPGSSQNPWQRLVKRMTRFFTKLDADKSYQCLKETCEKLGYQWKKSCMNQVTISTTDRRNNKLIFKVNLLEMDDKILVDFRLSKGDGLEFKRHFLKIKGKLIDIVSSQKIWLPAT
Procedure, shortened: as §1

[10] = target: T3, 3-phosphoinositide-dependent protein kinase 1 (Homo sapiens) (UniProt O15530); assay: Inhibition of human PDK1 assessed as residual activity at 10 uM by KinaseProfiler assay
T3 sequence (whole entry): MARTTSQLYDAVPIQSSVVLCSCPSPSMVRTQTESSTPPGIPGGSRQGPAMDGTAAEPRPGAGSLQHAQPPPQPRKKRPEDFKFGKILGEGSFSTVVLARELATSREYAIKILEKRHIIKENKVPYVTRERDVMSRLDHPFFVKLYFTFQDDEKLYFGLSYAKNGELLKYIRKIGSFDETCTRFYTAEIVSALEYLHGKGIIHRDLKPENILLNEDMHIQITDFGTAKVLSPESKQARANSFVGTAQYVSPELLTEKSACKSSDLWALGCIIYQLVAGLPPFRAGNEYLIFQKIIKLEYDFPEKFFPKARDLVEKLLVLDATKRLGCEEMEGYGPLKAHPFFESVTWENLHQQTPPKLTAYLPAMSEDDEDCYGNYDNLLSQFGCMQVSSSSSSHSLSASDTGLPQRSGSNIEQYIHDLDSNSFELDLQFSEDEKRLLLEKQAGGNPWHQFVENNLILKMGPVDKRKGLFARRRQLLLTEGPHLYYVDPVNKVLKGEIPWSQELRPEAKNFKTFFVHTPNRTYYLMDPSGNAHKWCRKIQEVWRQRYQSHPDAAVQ
Procedure, shortened: as §1

[11] = target: Tyrosine-protein kinase Fgr (Homo sapiens) (UniProt P09769); assay: Inhibition of human Fgr assessed as residual activity at 10 uM by KinaseProfiler assay
Tyrosine-protein kinase Fgr (Homo sapiens), sequence (P09769 2-529 limits assumed): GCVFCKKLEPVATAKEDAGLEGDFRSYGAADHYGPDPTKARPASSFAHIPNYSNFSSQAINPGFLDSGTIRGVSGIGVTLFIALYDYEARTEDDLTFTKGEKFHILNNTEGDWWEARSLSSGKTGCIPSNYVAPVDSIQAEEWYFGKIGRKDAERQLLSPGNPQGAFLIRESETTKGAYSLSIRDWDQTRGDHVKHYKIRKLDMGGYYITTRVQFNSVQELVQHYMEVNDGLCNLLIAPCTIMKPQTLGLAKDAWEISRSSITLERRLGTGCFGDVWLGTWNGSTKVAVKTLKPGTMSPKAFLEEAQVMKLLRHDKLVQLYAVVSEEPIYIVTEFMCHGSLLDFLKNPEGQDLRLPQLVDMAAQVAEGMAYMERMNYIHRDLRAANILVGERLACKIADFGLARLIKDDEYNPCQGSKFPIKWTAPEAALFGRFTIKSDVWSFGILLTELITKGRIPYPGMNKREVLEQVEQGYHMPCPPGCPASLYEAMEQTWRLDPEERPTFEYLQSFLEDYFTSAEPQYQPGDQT
Procedure, shortened: as §1

Row | SMILES | Activity [1] [%] | Activity [2] [%] | Activity (MKN-1) | Activity [3] [%] | Activity (SK-HEP1) | Activity [4] [%] | Activity [5] [%] | Activity (Homo sapiens) [%] | Activity [6] [%] | Activity [7] [%] | Activity [8] [%] | Activity [9] [%] | Activity [10] [%] | Activity [11] [%]
1 | CCOC(=O)C1=C(C)N=c2s/c(=C\c3ccc(O)c(O)c3)c(=O)n2C1c1ccc(Cl)cc1 (stereo not given) | 14 | 127 | Active | 85 | Active | 65 | 91 | 130 | 82 | 82 | 87 | 117 | 78 | 98
2 | CCOC(=O)C1=C(C)N=c2s/c(=C\c3cc(O)c(O)c(O)c3)c(=O)n2C1c1ccc(Cl)cc1 (stereo not given) | 118 | 124 |  | 87 |  | 48 | 91 | 92 | 54 | 64 | 87 | 127 | 69 | 75
3 | Brc1c(Br)c(Br)c2[nH]nnc2c1Br | 2 | 66 | Active | 104 | Active | 83 | 106 | 109 | 116 | 75 | 92 | 149 | 93 | 102
